Our source for the IC50 values is ChEMBL document CHEMBL2346615, “Design, synthesis, and molecular modelling of pyridazinone and phthalazinone derivatives as protein kinases inhibitors” (Bioorg Med Chem Lett, 2013).

pIC50: −log10 of the molar value.

Experiment [1] has as its target Dual specificity tyrosine-phosphorylation-regulated kinase 1A (Rattus norvegicus, UniProt Q63470). As to the kind of experiment: Inhibition of rat recombinant DYRK1A expressed in Escherichia coli using myelin basic protein as substrate after 30 mins by scintillation counting analysis in presence of [gamma-33P]ATP.
The target of experiment [2] is Cyclin-dependent kinase 5/CDK5 activator 1 (Homo sapiens, UniProt Q00535). As to the kind of experiment: Inhibition of human recombinant CDK5/p25 after 30 mins by scintillation counting analysis in presence of [gamma-33P]ATP. The format is protein-complex assay.
Sequence of Cyclin-dependent kinase 5/CDK5 activator 1 (Q00535 whole entry): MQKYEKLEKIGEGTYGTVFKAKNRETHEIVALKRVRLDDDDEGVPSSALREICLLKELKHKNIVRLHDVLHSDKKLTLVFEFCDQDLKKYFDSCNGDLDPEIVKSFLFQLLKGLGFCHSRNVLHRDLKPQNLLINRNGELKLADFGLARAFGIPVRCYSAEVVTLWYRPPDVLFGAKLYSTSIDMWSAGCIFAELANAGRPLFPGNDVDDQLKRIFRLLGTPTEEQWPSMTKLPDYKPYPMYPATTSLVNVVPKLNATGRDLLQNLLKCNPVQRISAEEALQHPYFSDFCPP
Sequence of Cyclin-dependent kinase 5/CDK5 activator 1 (Q15078 whole entry, further chain): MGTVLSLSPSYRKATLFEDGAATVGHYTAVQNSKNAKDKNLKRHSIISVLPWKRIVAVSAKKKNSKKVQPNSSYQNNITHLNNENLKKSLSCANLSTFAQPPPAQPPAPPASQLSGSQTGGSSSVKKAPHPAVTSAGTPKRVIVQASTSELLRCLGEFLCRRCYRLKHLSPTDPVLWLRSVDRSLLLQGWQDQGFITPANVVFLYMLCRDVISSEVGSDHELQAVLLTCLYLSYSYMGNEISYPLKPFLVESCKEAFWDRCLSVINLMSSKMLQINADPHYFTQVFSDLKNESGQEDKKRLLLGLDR
The target of experiment [3] is Glycogen synthase kinase-3 (Sus scrofa, UniProt B2LUN4+I6LNT8). As to the kind of experiment: Inhibition of pig brain GSK-3alpka/beta using YRRAAVPPSPSLSRHSSPHQSpEDEEE as substrate after 30 mins by scintillation counting analysis in presence of [gamma-33P]ATP.
Experiment [4] deals with T1, Casein kinase I isoform alpha (Sus scrofa, UniProt O19175).
T1 sequence (O19175 whole entry): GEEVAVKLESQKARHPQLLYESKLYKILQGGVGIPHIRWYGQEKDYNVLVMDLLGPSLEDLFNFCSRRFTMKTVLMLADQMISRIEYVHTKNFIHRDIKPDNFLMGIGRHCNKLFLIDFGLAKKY
The experiment in a line: Inhibition of pig brain CK1 using RRKHAAIGpSAYSITA as substrate after 30 mins by scintillation counting analysis in presence of [gamma-33P]ATP.

Another experiment deals with HCT-116. As to the kind of experiment: Cytotoxicity against human HCT116 cells after 48 hrs by MTT assay. It counts as functional, cell-based. The conditions noted are these: HCT-116, 48 h. An outline of the steps:
(§1)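 Run in triplicate, with the mean reported; the IC50 for each cell line comes from non-linear regression with a 95% confidence interval.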
Background: Formazan colour is commonly taken as a measure of viable cells.

A further experiment deals with SF-295. The experiment in a line: Cytotoxicity against human SF295 cells after 48 hrs by MTT assay. It counts as functional, cell-based. To be noted: SF-295, 48 h. An outline of the steps: as §1
Another experiment relates to OVCAR-8. As to the kind of experiment: Cytotoxicity against human OVCAR8 cells after 48 hrs by MTT assay. The format is functional, cell-based. To be noted: OVCAR-8, 48 h. An outline of the steps: as §1
The next experiment relates to HL-60. The experiment in a line: Cytotoxicity against human HL60 cells after 48 hrs by MTT assay. It counts as functional, cell-based. The conditions noted are these: HL-60, 48 h. An outline of the steps: as §1

In the case of `CC(C)C(=O)Nc1n[nH]c(=O)c2ccccc12`, the pIC50 in experiment [1], in experiment [2] and in experiment [4] was below 5.00 throughout. Besides, the half-maximal inhibitory concentration (IC50) (in general, the concentration that gives 50% inhibition) in experiment [3] is above 10 µM.
As for `Nc1n[nH]c(=O)c2ccccc12`, the pIC50 (commonly the IC50 on a negative log10 scale, so that one unit is a factor of ten) in experiment [1] was 5.39; with HCT-116, 4.90; with SF-295, 5.22; in the experiment on OVCAR-8 it was 4.93; in the experiment with HL-60 it was 5.05; in experiment [2], below 5.00. Also, the negative logarithm of the IC50 (pIC50) in experiment [4] is below 5.00. The half-inhibitory concentration (IC50) in experiment [3] is above 10 µM.
Consider `O=C(Nc1n[nH]c(=O)c2ccccc12)c1ccccc1`, for which the pIC50 in experiment [1], in experiment [2] and in experiment [4] was below 5.00 each time. Also, in experiment [3], the IC50 was above 10 µM.
Regarding `O=c1cc(-c2ccccc2)c(NCCN2CCCCC2)n[nH]1`, the pIC50 in experiment [1], in experiment [2] and in experiment [4] was below 5.00 each time. In experiment [3], the concentration for half-maximal inhibition (IC50) was above 10 µM.
`CN1CCC(Nc2cc(-c3ccccc3)c(=O)[nH]n2)CC1`: the pIC50 in experiment [1], in experiment [2] and in experiment [4] was below 5.00 in each case. For the same compound, in experiment [3], the IC50 is above 10 µM.
`CCCNc1n[nH]c(=O)c2ccccc12`: the negative-log IC50 (pIC50) in experiment [1], in experiment [2] and in experiment [4] was below 5.00 throughout. Besides, in experiment [3], the concentration for half-maximal inhibition (IC50) is above 10 µM.
As for `O=c1[nH]nc(NCCN2CCCCC2)c2ccccc12`, the pIC50 in experiment [1], in experiment [2] and in experiment [4] was below 5.00 in each case. The IC50 in experiment [3] is above 10 µM.
For the compound `CC(=O)Nc1n[nH]c(=O)cc1-c1ccccc1`, the pIC50 in experiment [1], in experiment [2] and in experiment [4] was below 5.00 throughout. In addition, in experiment [3], the IC50 was above 10 µM.
As to `Nc1n[nH]c(=O)cc1-c1ccccc1`, the negative-log IC50 (pIC50) in experiment [1], in experiment [2] and in experiment [4] was below 5.00 each time. Also, in experiment [3], the 50% inhibitory concentration (IC50) is above 10 µM.
Consider `CC(=O)Nc1cc(-c2ccccc2)c(=O)[nH]n1`, for which the negative logarithm of the IC50 (pIC50) in experiment [1] was 5.00; with HCT-116, 4.81; in the experiment on SF-295 it was 5.12; in the experiment with OVCAR-8 it was 4.85; in the experiment on HL-60 it was 4.94; in experiment [2] it was below 5.00. Besides, the negative logarithm of the IC50 (pIC50) in experiment [4] is below 5.00. For the same compound, the half-maximal inhibitory concentration (IC50) in experiment [3] was found to be 2.2 µM.
As for `Nc1cc(-c2ccccc2)c(=O)[nH]n1`, the pIC50 in experiment [1] was 5.22; with HCT-116, 5.36; with SF-295 it was 5.24; in the experiment on OVCAR-8 it was 5.31; in the experiment with HL-60, 5.44; in experiment [2], below 5.00. For the same compound, the pIC50 in experiment [4] is below 5.00. Further, the half-maximal inhibitory concentration (IC50) in experiment [3] worked out at 8.1 µM.
For the compound `O=C(Nc1cc(-c2ccccc2)c(Cl)nn1)c1ccccc1`, the pIC50 in experiment [1], in experiment [2] and in experiment [4] was below 5.00 throughout. In experiment [3], the concentration for half-maximal inhibition (IC50) was above 10 µM.
In the case of `O=C(Nc1cc(-c2ccccc2)c(=O)[nH]n1)c1ccccc1`, the negative logarithm of the IC50 (pIC50) in experiment [1], in experiment [2] and in experiment [4] was below 5.00 throughout. Moreover, the half-inhibitory concentration (IC50) in experiment [3] was above 10 µM.
For `CCCCCC(=O)N(C(=O)CCCCC)c1nnc(Cl)c2ccccc12`, the negative-log IC50 (pIC50) in experiment [1], in experiment [2] and in experiment [4] was below 5.00 each time. For the same compound, the concentration for half-maximal inhibition (IC50) in experiment [3] is above 10 µM.
`O=C(Cc1ccccc1)N(C(=O)Cc1ccccc1)c1nnc(Cl)c2ccccc12`: the pIC50 in experiment [1], in experiment [2] and in experiment [4] was below 5.00 in each case. Further, the IC50 in experiment [3] was above 10 µM.
With `O=C(Cc1ccccc1)Nc1nnc(Cl)c2ccccc12`, the negative-log IC50 (pIC50) in experiment [1], in experiment [2] and in experiment [4] was below 5.00 each time. In addition, in experiment [3], the IC50 was above 10 µM.
As for `CC(=O)N(C(C)=O)c1n[nH]c(=O)c2ccccc12`, the pIC50 in experiment [1], in experiment [2] and in experiment [4] was below 5.00 each time. The IC50 in experiment [3] was above 10 µM.
As for `CC(C)C(=O)N(C(=O)C(C)C)c1n[nH]c(=O)c2ccccc12`, the negative-log IC50 (pIC50) in experiment [1], in experiment [2] and in experiment [4] was below 5.00 throughout. For the same compound, the half-maximal inhibitory concentration (IC50) in experiment [3] is above 10 µM.
Turning to `O=C(Cc1ccccc1)Nc1n[nH]c(=O)c2ccccc12`, the pIC50 in experiment [1], in experiment [2] and in experiment [4] was below 5.00 in each case. For the same compound, the IC50 in experiment [3] was above 10 µM.
Turning to `CC(=O)Nc1n[nH]c(=O)c2ccccc12`, the negative-log IC50 (pIC50) in experiment [1], in experiment [2] and in experiment [4] was below 5.00 in each case. The IC50 in experiment [3] is above 10 µM.
For `O=c1[nH]nc(NCc2ccccc2)cc1-c1ccccc1`, the pIC50 in experiment [1], in experiment [2] and in experiment [4] was below 5.00 throughout. Also, in experiment [3], the half-maximal inhibitory concentration (IC50) is above 10 µM.
In the case of `O=c1cc(-c2ccccc2)c(NCc2ccccc2)n[nH]1`, the pIC50 in experiment [1], in experiment [2] and in experiment [4] was below 5.00 throughout. Besides, the concentration for half-maximal inhibition (IC50) in experiment [3] was above 10 µM.
As for `CCCNc1cc(-c2ccccc2)c(=O)[nH]n1`, the pIC50 in experiment [1], in experiment [2] and in experiment [4] was below 5.00 each time. In experiment [3], the IC50 is above 10 µM.
Consider `CCCNc1n[nH]c(=O)cc1-c1ccccc1`, for which the negative-log IC50 (pIC50) in experiment [1], in experiment [2] and in experiment [4] was below 5.00 each time. In addition, the IC50 in experiment [3] is above 10 µM.
Turning to `O=c1[nH]nc(NCCN2CCCCC2)cc1-c1ccccc1`, the negative-log IC50 (pIC50) in experiment [1], in experiment [2] and in experiment [4] was below 5.00 in each case. In experiment [3], the IC50 was above 10 µM.
